Assay results as given in the RNAGym collection of RNA variant scans (doi:10.1002/anie.201605470).

B1: Osa-1-4 twister ribozyme (parent)
chain: CCGCCUAACACUGCCAAUGCCGGUCCCAAGCCCGGAUAAAAGUGGAGGGGGCGG

Variants of: B1
Experiment: self-cleavage, relative activity (ratio to wild type); higher = more cleavage; co-transcriptional
Method in brief: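 For each read, cleavage status was taken from whether upstream sequence was present. The reads came from an Oryza sativa twister ribozyme of 54 nucleotides, whose DNA template was synthesised with 97 % wild-type base and 1 % of each other base at the 48 positions downstream of the cleavage site. The template was transcribed in vitro at 37 °C for 2 h with co-transcriptional self-cleavage, and the RNA was reverse-transcribed using a template-switching oligonucleotide, PCR-amplified and deep-sequenced. Relative activity is the fraction cleaved normalised to wild type.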
In the case of A36U G51C, the self-cleavage is reported as 0.16. In the case of A36U G51A, the self-cleavage is reported as 0.84. With A36U G51U the self-cleavage was 0.52. A36U U18C showed a self-cleavage of 0.98. In the case of A36U U18G, the self-cleavage is reported as 0.88. For A36U U18A, the self-cleavage was 0.97. Variant A36U G45U has a self-cleavage of 0.13. A38C G23C showed a self-cleavage of 0.04. For A38C G23U, the self-cleavage was 0.07. With A38C G23A the self-cleavage was 0.1. A38C C26G gave a self-cleavage of 0.08. Work on A38C C26A yielded a self-cleavage of 0.07. Variant A38C C26U has a self-cleavage of 0.94. In the case of A38C C52A, the self-cleavage is reported as 1. In the case of A38C C52U, the self-cleavage is reported as 1.03. Work on A38C C52G yielded a self-cleavage of 1.03. Variant A38C G44U has a self-cleavage of 0.93. A38C G44A showed a self-cleavage of 0.99. With A38C G44C the self-cleavage was 0.97. A38C C15G showed a self-cleavage of 0.11. Variant A38C C15A has a self-cleavage of 0.31. A38C C15U showed a self-cleavage of 0.57. Work on A38C yielded a self-cleavage of 1.02. A38C A8G gave a self-cleavage of 0.53. Work on A38C A8U yielded a self-cleavage of 0.28. For A38C A8C, the self-cleavage was 0.07. With A38C G51A the self-cleavage was 0.69. In the case of A38C G51C, the self-cleavage is reported as 0.09. In the case of A38C G51U, the self-cleavage is reported as 0.37. With A38C G47U the self-cleavage was 0.22. With A38C G47C the self-cleavage was 0.08. For A38C G47A, the self-cleavage was 0.19. Variant A38C G49C has a self-cleavage of 0.06. With A38C G49A the self-cleavage was 0.1. Work on A38C G49U yielded a self-cleavage of 0.1. In the case of A38C A39C, the self-cleavage is reported as 0.86. With A38C A39U the self-cleavage was 0.96. A38C A39G gave a self-cleavage of 0.96. For A38C G42C, the self-cleavage was 0.12. Work on A38C G42U yielded a self-cleavage of 0.07. Variant A38C G42A has a self-cleavage of 0.35. In the case of A36U G54C, the self-cleavage is reported as 0.96. In the case of A36U G54A, the self-cleavage is reported as 1.01. Work on A36U G54U yielded a self-cleavage of 1.02. In the case of A36U U24C, the self-cleavage is reported as 0.45. With A36U U24A the self-cleavage was 0.27. Work on A36U U24G yielded a self-cleavage of 0.03. In the case of A38C G30U, the self-cleavage is reported as 0.03. A38C G30C showed a self-cleavage of 0.05. A38C G30A gave a self-cleavage of 0.05. A38C G45A showed a self-cleavage of 0.32. Variant A38C G45U has a self-cleavage of 0.1. With A38C G45C the self-cleavage was 0.05. Work on A36U G49C yielded a self-cleavage of 0.07. In the case of A36U G49U, the self-cleavage is reported as 0.17. A36U G49A showed a self-cleavage of 0.19. U37C U43C gave a self-cleavage of 0.38. Work on U37C U43A yielded a self-cleavage of 0.96. In the case of U37C U43G, the self-cleavage is reported as 0.66. In the case of A38C G22A, the self-cleavage is reported as 1.04. Variant A38C G22C has a self-cleavage of 0.09. With A38C G22U the self-cleavage was 0.87. Variant A36U U43G has a self-cleavage of 0.64. A36U U43C showed a self-cleavage of 0.38. In the case of A36U U43A, the self-cleavage is reported as 0.99. With A38C G19U the self-cleavage was 0.33. With A38C G19A the self-cleavage was 0.64. In the case of A38C G19C, the self-cleavage is reported as 0.07. A38C G34A showed a self-cleavage of 0.85. Variant A38C G34C has a self-cleavage of 0.38. For A38C G34U, the self-cleavage was 0.67. Work on A38C A40G yielded a self-cleavage of 0.84. Variant A38C A40U has a self-cleavage of 0.6. Variant A38C A40C has a self-cleavage of 0.09. With A38C G53A the self-cleavage was 0.84. Work on A38C G53U yielded a self-cleavage of 0.24. A38C G53C showed a self-cleavage of 0.08. Variant A38C C14U has a self-cleavage of 0.4. Variant A38C C14A has a self-cleavage of 0.09. Variant A38C C14G has a self-cleavage of 0.08. For A38C A7C, the self-cleavage was 0.05. Variant A38C A7U has a self-cleavage of 0.08. In the case of A38C A7G, the self-cleavage is reported as 0.22. With A38C G54C the self-cleavage was 0.93. A38C G54U gave a self-cleavage of 0.94. A38C G54A gave a self-cleavage of 0.96. In the case of A38C U18G, the self-cleavage is reported as 0.81. A38C U18A gave a self-cleavage of 0.98. A38C U18C showed a self-cleavage of 0.99. With A38C C27A the self-cleavage was 0.18. For A38C C27G, the self-cleavage was 0.06. A38C C27U showed a self-cleavage of 0.18. A36U U12A gave a self-cleavage of 0.99. A36U U12G gave a self-cleavage of 0.64. A36U U12C gave a self-cleavage of 0.58. A38C C20G gave a self-cleavage of 0.09. A38C C20U gave a self-cleavage of 0.95. A38C C20A showed a self-cleavage of 0.86. Work on A38C C31A yielded a self-cleavage of 0.04. For A38C C31G, the self-cleavage was 0.09. With A38C C31U the self-cleavage was 0.89. In the case of A38C G13C, the self-cleavage is reported as 0.03. With A38C G13A the self-cleavage was 0.07. For A38C G13U, the self-cleavage was 0.03. A38C G50U gave a self-cleavage of 1.04. A38C G50A gave a self-cleavage of 0.75. Work on A38C G50C yielded a self-cleavage of 1.01. With A38C G48U the self-cleavage was 0.07. In the case of A38C G48C, the self-cleavage is reported as 0.08. For A38C G48A, the self-cleavage was 0.09. Variant U37C has a self-cleavage of 1.04. With U37G the self-cleavage was 1.03. Work on U37A yielded a self-cleavage of 0.79. For U37G U43G, the self-cleavage was 0.68. U37G U43A showed a self-cleavage of 0.93. U37G U43C gave a self-cleavage of 0.52. A38C C9A showed a self-cleavage of 0.37. A38C C9U showed a self-cleavage of 0.78. Variant A38C C9G has a self-cleavage of 0.83. For A36U U37C, the self-cleavage was 1.07. In the case of A36U U37A, the self-cleavage is reported as 1.01. Variant A36U U37G has a self-cleavage of 1.05. For A38C C11G, the self-cleavage was 0.5. A38C C11A showed a self-cleavage of 0.74. With A38C C11U the self-cleavage was 0.92. In the case of A36U G47A, the self-cleavage is reported as 0.32. Variant A36U G47U has a self-cleavage of 0.31. With A36U G47C the self-cleavage was 0.13. Work on A38C C25G yielded a self-cleavage of 0.06. With A38C C25A the self-cleavage was 0.07. In the case of A38C C25U, the self-cleavage is reported as 0.88. Work on A36U G53U yielded a self-cleavage of 0.46. Variant A36U G53C has a self-cleavage of 0.11. With A36U G53A the self-cleavage was 0.94. In the case of A38C A46U, the self-cleavage is reported as 0.07. A38C A46G gave a self-cleavage of 0.06. A38C A46C gave a self-cleavage of 0.04. Variant A38C U12G has a self-cleavage of 0.29. For A38C U12A, the self-cleavage was 0.92. A38C U12C showed a self-cleavage of 0.38. Work on A38C C32A yielded a self-cleavage of 0.09. With A38C C32G the self-cleavage was 0.09. For A38C C32U, the self-cleavage was 0.13. For A36U G48C, the self-cleavage was 0.09. Variant A36U G48A has a self-cleavage of 0.12. A36U G48U showed a self-cleavage of 0.08. Variant A38C A41G has a self-cleavage of 0.69. Work on A38C A41C yielded a self-cleavage of 0.91. In the case of A38C A41U, the self-cleavage is reported as 1. In the case of A38C C33U, the self-cleavage is reported as 0.79. In the case of A38C C33A, the self-cleavage is reported as 0.1. A38C C33G gave a self-cleavage of 0.05. For A36U G50A, the self-cleavage was 0.87. In the case of A36U G50U, the self-cleavage is reported as 1.03. For A36U G50C, the self-cleavage was 1.06. In the case of A38C C21G, the self-cleavage is reported as 0.07. Variant A38C C21A has a self-cleavage of 0.27. In the case of A38C C21U, the self-cleavage is reported as 0.92. A38C U24A showed a self-cleavage of 0.16. In the case of A38C U24C, the self-cleavage is reported as 0.26. In the case of A38C U24G, the self-cleavage is reported as 0.04. Work on A38C G35U yielded a self-cleavage of 0.86. In the case of A38C G35C, the self-cleavage is reported as 0.36. A38C G35A gave a self-cleavage of 0.84. U37A U43G gave a self-cleavage of 0.43. U37A U43A showed a self-cleavage of 0.76. For U37A U43C, the self-cleavage was 0.44.
